Measurements from ChEMBL document CHEMBL3751816, “Design, synthesis and evaluation of acridine derivatives as multi-target Src and MEK kinase inhibitors for anti-tumor treatment” (Bioorg Med Chem, 2016).
Calls of active or inactive are those of the source. No cut-off for these calls is given here.

Columns and labels:
HepG2 = assay: Cytotoxicity against human HepG2 cells after 48 hrs by MTT assay; type: functional, cell-based; settings: HepG2, 48 h
How it was run: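 HepG-2 cells in DMEM with 10% FBS, 37 °C, 5% CO2. Seeded at 5×10^5 cells/mL for 12 h, then medium removed. Compounds in DMSO diluted to final 0.01–50 µM (DMSO below 1%), triplicate per concentration, 48 h. MTT 4 h at 37 °C, formazan taken up in DMSO, A495 read.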

K562 [1] = assay: Cytotoxicity against human K562 cells after 48 hrs by MTT assay; type: functional, cell-based; settings: K562, 48 h
How it was run: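 K562 cells in DMEM with 10% FBS, 37 °C, 5% CO2. Seeded at 7×10^5 cells/mL and held 12 h. Compounds in DMSO, diluted to final 0.01–50 µM (final DMSO below 1%), triplicate per concentration, 48 h. Then MTT 4 h at 37 °C, formazan dissolved in DMSO, absorbance read at 495 nm.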

K562 [2] = assay: Induction of apoptosis in human K562 cells assessed as early cleavage of PARP at 10 uM after 48 hrs by Western blot analysis; type: functional, cell-based
How it was run: (§1)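 K562 cells treated 48 h at 37 °C. Lysed on ice 30 min (HEPES pH 7.9, KCl, EDTA, 0.1% NP-40, Na3VO4, NaF, protease inhibitors), then cleared at 12000 g, 4 °C. Protein measured by Bradford and equal amounts run on SDS–PAGE. Transferred to PVDF and immunoblotted for cleaved caspase-3, cleaved caspase-7 and cleaved PARP.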

[3] = target: Proto-oncogene tyrosine-protein kinase Src (Homo sapiens) (UniProt P12931); assay: Inhibition of Src (unknown origin) at 10 uM after 15 mins by luminescence assay
How it was run: (§2)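 Contract-run kinase assay. Enzyme, substrate, ATP and compound (10 µM, in 2.5% DMSO) mixed in pH 7.0 buffer: 50 mM HEPES/NaOH, 0.02% NaN3, 0.01% BSA, orthovanadate, 5 mM MgCl2, 1 mM DTT. Incubated 15 min at room temperature. Detection with streptavidin-XL665 plus TK antibody europium cryptate in KF/EDTA buffer. […]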

K562 [4] = assay: Induction of apoptosis in human K562 cells assessed as early stage apoptotic cells at 10 uM after 48 hrs by annexin V-FITC staining (reference value: 3.14%); type: functional
K562 [5] = assay: Induction of apoptosis in human K562 cells assessed as early cleavage of caspase-3 at 10 uM after 48 hrs by Western blot analysis; type: functional, cell-based; how it was run: as §1
[6] = target: T1, Dual specificity mitogen-activated protein kinase kinase; MEK1/2 (Homo sapiens) (UniProt P36507+Q02750); assay: Inhibition of MEK in human K562 cells assessed as decrease of ERK expression after 48 hrs by Western blot analysis; type: cell-based
How it was run: (§3)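 K562 cells treated at 0, 0.5, 2.5, 5 and 10 µM for 48 h at 37 °C. Lysed on ice 30 min in NP-40/HEPES pH 7.9 buffer with phosphatase and protease inhibitors, cleared at 12000 g. Bradford-normalized protein run on SDS–PAGE, transferred to PVDF, and probed for ERK and AKT.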

K562 [7] = assay: Induction of apoptosis in human K562 cells after 48 hrs by annexin V-FITC staining; type: functional, cell-based
[8] = target: Proto-oncogene tyrosine-protein kinase Src (Homo sapiens) (UniProt P12931); assay: Inhibition of Src in human K562 cells assessed as decrease of AKT expression after 48 hrs by Western blot analysis; type: cell-based; how it was run: as §3
K562 [9] = assay: Induction of apoptosis in human K562 cells assessed as live cells at 10 uM after 48 hrs by annexin V-FITC staining (reference value: 96.49%); type: functional
K562 [10] = assay: Induction of apoptosis in human K562 cells assessed as live cells at 0.5 uM after 48 hrs by annexin V-FITC staining (reference value: 96.49%); type: functional
K562 [11] = assay: Induction of apoptosis in human K562 cells assessed as live cells at 5 uM after 48 hrs by annexin V-FITC staining (reference value: 96.49%); type: functional
Calf thymus DNA = assay: Binding affinity to calf thymus DNA at 10 uM by UV-vis spectrophotometric titration analysis; type: nucleic-acid assay; settings: Bos taurus
[12] = target: T1, Dual specificity mitogen-activated protein kinase kinase; MEK1/2 (Homo sapiens); assay: Inhibition of MEK (unknown origin) at 10 uM after 15 mins by luminescence assay; how it was run: as §2
K562 [13] = assay: Induction of apoptosis in human K562 cells assessed as early stage apoptotic cells at 5 uM after 48 hrs by annexin V-FITC staining (reference value: 3.14%); type: functional
[14] = target: Proto-oncogene tyrosine-protein kinase Src (Homo sapiens) (UniProt P12931); assay: Inhibition of Src in human K562 cells assessed as decrease of ERK expression after 48 hrs by Western blot analysis; type: cell-based; how it was run: as §3
K562 [15] = assay: Induction of apoptosis in human K562 cells assessed as early stage apoptotic cells at 0.5 uM after 48 hrs by annexin V-FITC staining (reference value: 3.14%); type: functional
K562 [16] = assay: Induction of apoptosis in human K562 cells assessed as late stage apoptotic cells at 0.5 uM after 48 hrs by annexin V-FITC staining (reference value: 0.23%); type: functional
K562 [17] = assay: Induction of apoptosis in human K562 cells assessed as necrotic cells at 5 uM after 48 hrs by annexin V-FITC staining (reference value: 0.15%); type: functional
K562 [18] = assay: Induction of apoptosis in human K562 cells assessed as necrotic cells at 10 uM after 48 hrs by annexin V-FITC staining (reference value: 0.15%); type: functional
K562 [19] = assay: Inhibition of PI3K in human K562 cells assessed as decrease of ERK expression after 48 hrs by Western blot analysis; type: cell-based; how it was run: as §3
[20] = target: T1, Dual specificity mitogen-activated protein kinase kinase; MEK1/2 (Homo sapiens); assay: Inhibition of MEK in human K562 cells assessed as decrease of AKT expression after 48 hrs by Western blot analysis; type: cell-based; how it was run: as §3
K562 [21] = assay: Induction of apoptosis in human K562 cells assessed as necrotic cells at 0.5 uM after 48 hrs by annexin V-FITC staining (reference value: 0.15%); type: functional
Homo sapiens = species: Homo sapiens; assay: Inhibition of PI3K (unknown origin) at 10 uM after 15 mins by luminescence assay
K562 [22] = assay: Induction of apoptosis in human K562 cells assessed as late stage apoptotic cells at 10 uM after 48 hrs by annexin V-FITC staining (reference value: 0.23%); type: functional
K562 [23] = assay: Induction of apoptosis in human K562 cells assessed as early cleavage of caspase-7 at 10 uM after 48 hrs by Western blot analysis; type: functional, cell-based; how it was run: as §1
K562 [24] = assay: Inhibition of PI3K in human K562 cells assessed as decrease of AKT expression after 48 hrs by Western blot analysis; type: cell-based; how it was run: as §3
K562 [25] = assay: Induction of apoptosis in human K562 cells assessed as late stage apoptotic cells at 5 uM after 48 hrs by annexin V-FITC staining (reference value: 0.23%); type: functional

T1 sequence (P36507 whole entry, looked up): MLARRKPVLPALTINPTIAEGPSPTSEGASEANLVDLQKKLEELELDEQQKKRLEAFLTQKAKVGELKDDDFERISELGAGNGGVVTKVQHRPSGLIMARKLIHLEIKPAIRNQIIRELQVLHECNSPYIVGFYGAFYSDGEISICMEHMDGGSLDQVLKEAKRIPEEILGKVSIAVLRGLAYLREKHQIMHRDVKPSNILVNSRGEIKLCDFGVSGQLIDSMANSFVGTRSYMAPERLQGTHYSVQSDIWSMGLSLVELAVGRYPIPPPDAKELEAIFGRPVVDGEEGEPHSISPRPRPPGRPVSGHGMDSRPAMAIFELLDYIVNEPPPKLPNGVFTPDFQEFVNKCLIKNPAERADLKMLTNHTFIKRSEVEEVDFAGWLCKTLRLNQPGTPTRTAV
T1 sequence (Q02750 whole entry, looked up): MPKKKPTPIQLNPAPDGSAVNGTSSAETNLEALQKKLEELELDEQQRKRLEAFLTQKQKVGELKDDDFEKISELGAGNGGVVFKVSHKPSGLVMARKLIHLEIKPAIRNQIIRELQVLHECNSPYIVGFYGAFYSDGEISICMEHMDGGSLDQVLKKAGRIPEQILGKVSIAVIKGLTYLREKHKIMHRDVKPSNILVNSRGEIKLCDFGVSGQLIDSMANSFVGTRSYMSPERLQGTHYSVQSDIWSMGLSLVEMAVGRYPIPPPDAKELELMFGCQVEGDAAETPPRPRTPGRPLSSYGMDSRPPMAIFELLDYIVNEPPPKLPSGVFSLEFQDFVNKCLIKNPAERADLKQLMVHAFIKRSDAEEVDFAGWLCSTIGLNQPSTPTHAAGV
Chain of Proto-oncogene tyrosine-protein kinase Src (Homo sapiens) (P12931 2-536 limits assumed): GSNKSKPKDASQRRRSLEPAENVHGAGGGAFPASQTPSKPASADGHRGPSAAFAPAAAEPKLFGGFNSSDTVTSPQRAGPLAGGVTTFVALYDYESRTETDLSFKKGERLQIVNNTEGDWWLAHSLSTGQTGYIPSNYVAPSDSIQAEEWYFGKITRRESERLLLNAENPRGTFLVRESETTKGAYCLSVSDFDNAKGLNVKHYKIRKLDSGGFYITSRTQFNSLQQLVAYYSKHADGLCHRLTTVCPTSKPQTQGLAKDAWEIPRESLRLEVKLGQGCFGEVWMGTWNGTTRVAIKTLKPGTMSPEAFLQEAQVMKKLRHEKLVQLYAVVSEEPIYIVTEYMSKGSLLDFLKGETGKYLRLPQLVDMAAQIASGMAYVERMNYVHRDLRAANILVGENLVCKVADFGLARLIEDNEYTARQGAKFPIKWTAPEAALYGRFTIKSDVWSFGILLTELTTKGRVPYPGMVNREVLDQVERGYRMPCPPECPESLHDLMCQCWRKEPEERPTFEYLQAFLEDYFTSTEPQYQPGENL

CCCc1ccc(NC(=O)Nc2ccc(Nc3c4ccccc4nc4cc([N+](=O)[O-])ccc34)cc2)cc1
IC50 (HepG2): 14.4 µM
IC50 (K562 [1]): 1.56 µM

COc1cccc2c(Nc3ccc(NC(=O)Nc4ccccc4)cc3)c3ccccc3nc12
IC50 (HepG2): 6.12 µM
IC50 (K562 [1]): 0.49 µM

COc1ccc(NC(=O)Nc2ccc(Nc3c4ccccc4nc4cc([N+](=O)[O-])ccc34)cc2)cc1
IC50 (HepG2): > 25 µM
IC50 (K562 [1]): 7.68 µM

O=C(Nc1ccc(Nc2c3ccccc3nc3cc([N+](=O)[O-])ccc23)cc1)Nc1cccc(C(F)(F)F)c1
IC50 (HepG2): > 25 µM
IC50 (K562 [1]): 1.2 µM

Cc1cccc(NC(=O)Nc2ccc(Nc3c4ccccc4nc4cc([N+](=O)[O-])ccc34)cc2)c1
IC50 (HepG2): > 25 µM
IC50 (K562 [1]): 11.6 µM

COc1ccc2nc3cc([N+](=O)[O-])ccc3c(Nc3ccc(NC(=O)Nc4ccccc4)cc3)c2c1
IC50 (HepG2): > 25 µM
IC50 (K562 [1]): 3.79 µM

COc1ccc2nc3cc(Cl)ccc3c(Nc3ccccc3OC)c2c1
IC50 (HepG2): > 50 µM
IC50 (K562 [1]): 5.8 µM

COc1cccc2c(Nc3ccc(NC(=O)Nc4cccc(C(F)(F)F)c4)cc3)c3ccccc3nc12
IC50 (HepG2): 13.1 µM
IC50 (K562 [1]): 1.93 µM

COc1cccc2c(Nc3ccc(NC(=O)Nc4ccccc4)cc3)c3ccc([N+](=O)[O-])cc3nc12
IC50 (HepG2): 17.6 µM
IC50 (K562 [1]): 2.58 µM

COc1ccc2nc3cc(Cl)ccc3c(Nc3ccc(NC(=O)Nc4ccccc4)cc3)c2c1
IC50 (HepG2): 9.56 µM
IC50 (K562 [1]): 3.42 µM

O=C(Nc1ccc(Nc2c3ccccc3nc3cc([N+](=O)[O-])ccc23)cc1)Nc1cccc(Cl)c1
IC50 (HepG2): > 25 µM
IC50 (K562 [1]): 13.9 µM

COc1ccccc1NC(=O)Nc1ccc(Nc2c3ccccc3nc3cc([N+](=O)[O-])ccc23)cc1
IC50 (HepG2): 19.4 µM
IC50 (K562 [1]): 4.51 µM

CCc1ccc(NC(=O)Nc2ccc(Nc3c4ccccc4nc4cc([N+](=O)[O-])ccc34)cc2)cc1
IC50 (HepG2): 14.8 µM
IC50 (K562 [1]): 1.86 µM

CCCCc1ccc(NC(=O)Nc2ccc(Nc3c4ccccc4nc4cc([N+](=O)[O-])ccc34)cc2)cc1
IC50 (HepG2): 14 µM
IC50 (K562 [1]): 1.23 µM

COc1cccc(NC(=O)Nc2ccc(Nc3c4ccccc4nc4cc([N+](=O)[O-])ccc34)cc2)c1
IC50 (HepG2): 22.3 µM
IC50 (K562 [1]): 4.55 µM

O=C(Nc1ccc(Nc2c3ccccc3nc3cc([N+](=O)[O-])ccc23)cc1)Nc1cccc(F)c1
IC50 (HepG2): > 25 µM
IC50 (K562 [1]): 11.1 µM

O=C(Nc1ccccc1)Nc1ccc(Nc2c3ccccc3nc3cc([N+](=O)[O-])ccc23)cc1
IC50 (HepG2): 19.8 µM
IC50 (K562 [1]): 3.3 µM

CCc1cccc(NC(=O)Nc2ccc(Nc3c4ccccc4nc4cc([N+](=O)[O-])ccc34)cc2)c1
IC50 (HepG2): 22.7 µM
IC50 (K562 [1]): 8.92 µM

COc1ccc2c(Nc3ccc(NC(=O)Nc4ccccc4)cc3)c3ccccc3nc2c1
Activity (K562 [2]): Active
IC50 (HepG2): 9.41 µM
inhibition [3]: 59.7%
Activity (K562 [4]): 54.98%
Activity (K562 [5]): Active
inhibition [6]: Dose-dependent effect
Activity (K562 [7]): Dose-dependent effect
inhibition [8]: Dose-dependent effect
Activity (K562 [9]): 37.83%
Activity (K562 [10]): 96.6%
Activity (K562 [11]): 85.42%
Activity (Calf thymus DNA): 0.083 M⁻¹
inhibition [12]: 43.2%
Activity (K562 [13]): 14.05%
inhibition [14]: Dose-dependent effect
Activity (K562 [15]): 6.13%
Activity (K562 [16]): 0.1%
Activity (K562 [17]): 0.3%
IC50 (K562 [1]): 4.08 µM
Activity (K562 [18]): 0.73%
inhibition (K562 [19]): Dose-dependent effect
inhibition [20]: Dose-dependent effect
Activity (K562 [21]): 0.15%
inhibition (Homo sapiens): 44.4%
Activity (K562 [22]): 6.45%
Activity (K562 [23]): Active
inhibition (K562 [24]): Dose-dependent effect
Activity (K562 [25]): 0.23%

Cc1ccc(NC(=O)c2ccc(CN3CCN(C)CC3)cc2)cc1Nc1nccc(-c2cccnc2)n1 [IMATINIB]
IC50 (HepG2): > 25 µM
IC50 (K562 [1]): 0.53 µM
